Test results: PubChem BioAssay
Records with an inconclusive call do not appear.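 The calls were made as follows, unless noted: active = RAM network inhibition above 8.4% in each of two replicates, 3 SD over the compound average; inconclusive = above 8.4% inhibition in only one replicate; inactive = 8.4% inhibition or less in each replicate.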

Columns and labels:
[1] = S. cerevisiae growth inhibition in permissive medium (OD615), pilot counter-assay for S. cerevisiae lifespan shortening project, permissive growth control (AID 705;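 active = growth inhibition above 25% in both replicates, a cutoff set 3 SD above the mean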); settings: OD615, 24 h, at 10 µM, stronger effect = higher value
Procedure, shortened: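 Material: engineered DeaD yeast; compound dosing: one dose 10 µM, DMSO 0.25% final; measure: yeast growth inhibition indicated by reduced 24 h OD615; detection: OD615 turbidity read; incubation: cells pre-grown 4 h, then 24 h compound exposure, 30 °C humidified; medium: permissive synthetic complete medium with raffinose and galactose carbon sources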

[2] = S. cerevisiae growth inhibition in restrictive medium, OD615, pilot screen, restrictive growth control, yeast lifespan reduction project (AID 706;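 active = growth inhibition above a set limit, 3 SD over mean compound inhibition, in both replicates, cut at about 43% in these data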;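 also: modified DeaD lifespan yeast strain shifted to restrictive glucose medium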); settings: OD615, 48 h, at 10 µM, stronger effect = higher value
Procedure, shortened: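 material = engineered S. cerevisiae DeaD strain | medium = glucose-based CSMM-D restrictive medium | times = 4 h pre-incubation, 48 h exposure at 30 °C | technique = OD615 absorbance reading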

[3] = doxorubicin toxicity protection in MRP-1 cells – H69AR cells, CellTiter-Glo, duplicate, MRP-1 activator project, pilot screen (AID 807;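 active = viability increase at or above a cutoff of the median across tested compounds plus 3 SD, cut at about 8.5% in these data, passing the limit was not always enough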;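 also: compound pretreatment 18-22 h then 72 h combined with doxorubicin; 0% = doxorubicin alone and 100% = vehicle without doxorubicin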); settings: H69AR viability with doxorubicin, CellTiter-Glo luminescence; at 10 µM; stronger effect = higher value
[4] = viability of HCT116 without oncogenic beta-catenin – human colon tumor cells, pilot screen (AID 823;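 active = cell viability at or below a set limit in both duplicate runs, the limit being the all-compound median minus 4 SD, cut at about 23% in these data, passing the limit was not always enough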;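 also: 0% = wells killed by 20 µM Hyamine and 100% = untreated DMSO cell wells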); settings: HCT116 beta-catenin knockout viability, CellTiter-Glo, 60 h; at 10 µM; stronger effect = lower value
[5] = viability of PTEN-null HCT116 cells – cell-based, HCT116 clonal line, CellTiter-Glo, pilot screen (AID 824;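 active = viability at or below 27.92% in each of two runs, the all-compound median minus 4 SD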;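 also: 0% = 20 µM Hyamine control and 100% = vehicle cell control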); settings: HCT116 PTEN-deleted viability, 60 h, at 10 µM, stronger effect = lower value
[6] = RAM pathway blockade in budding yeast – dse1pr::URA3 reporter, 5-FOA selection, pilot screen (AID 869;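 active = inhibition over a set limit, the all-compound mean plus 3 SD, in both replicate runs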;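 also: 0% = DMSO wells with no growth and 100% = 10 µM 1-NA-PP1 with full growth; RAM network block rescues cells from 5-FOA so hits raise OD615 growth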); settings: S. cerevisiae dse1pr::URA3 5-FOA growth, OD615, 2 d; at 10 µM; stronger effect = higher value; strain carries analog-sensitive mutant Cbk1 kinase
[7] = RAM signaling pathway blockade in yeast – S. cerevisiae, Pdr1DBD-CYC8 efflux-inhibited sensitized strain, primary screen (AID 1298);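 also: 0% = DMSO untreated cells without growth and 100% = 10 µM 1-NA-PP1 full growth; higher means more yeast growth rescued from 5-FOA killing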; settings: S. cerevisiae cbk1-as DSE1-URA3 strain, 5-FOA growth OD615, 2 d; at 50 µM; stronger effect = higher value

c1ccc(CNc2ncnc3c2ncn3C2CCCCO2)cc1 (configuration not stated)
inactive: growth inhibition [1] -5.22% | growth inhibition [2] -8.96% | viability increase [3] -1.76% | viability [4] 101% | viability [5] 98% | inhibition [6] 1.25% | RAM network inhibition [7] 5.84%

Cc1ccc(C)c(N2CCN(C(=O)C3CCCN(S(=O)(=O)c4cnc[nH]4)C3)CC2)c1 (configuration not stated)
inactive: growth inhibition [1] 5.12% | growth inhibition [2] -0.49% | viability increase [3] 2.66% | viability [4] 94.9% | viability [5] 95.4% | inhibition [6] 2.12% | RAM network inhibition [7] -0.52%

CCOC(=O)C1CCN(S(=O)(=O)c2ccc(OCC)cc2)CC1
inactive: growth inhibition [1] -6.07% | growth inhibition [2] -13.5% | viability increase [3] -2.24% | viability [4] 92% | viability [5] 94.4% | inhibition [6] 0.575% | RAM network inhibition [7] 6.62%

CCC(C)Sc1nc2c(cnn2-c2ccc(C)c(C)c2)c(=O)[nH]1 (configuration not stated)
inactive: growth inhibition [1] -5.49% | growth inhibition [2] 1.98% | viability increase [3] -3.4% | viability [4] 73% | viability [5] 75.9% | inhibition [6] 3.72% | RAM network inhibition [7] -0.06%

CC1CCN(S(=O)(=O)c2ccc(NC(=O)c3cccs3)cc2)CC1
inactive: growth inhibition [1] -0.77% | growth inhibition [2] 5.38% | viability increase [3] -5.18% | viability [4] 85.5% | viability [5] 75.8% | inhibition [6] 0.115% | RAM network inhibition [7] 3.83%

NC(=O)CSc1nnc(-c2ccncc2)n1-c1ccc(Cl)cc1
inactive: growth inhibition [1] -5.39% | growth inhibition [2] 0.11% | viability increase [3] -1.78% | viability [4] 97.7% | viability [5] 94.1% | inhibition [6] 0.785% | RAM network inhibition [7] 1.57%

Cc1ccc2c(c1)c1c(n2CC(O)CNC(CO)(CO)CO)CCCC1 (configuration not stated)
inactive: growth inhibition [1] -2.98% | growth inhibition [2] -11.3% | viability increase [3] -1.14% | viability [4] 94.9% | viability [5] 90.8% | inhibition [6] 0.175% | RAM network inhibition [7] -0.57%

Cc1ccc(CCN2CC(C(=O)NCCCN3CCN(C)CC3)CC2=O)cc1 (configuration not stated)
inactive: growth inhibition [1] 1.07% | growth inhibition [2] -3.19% | viability increase [3] -2.38% | viability [4] 75.9% | viability [5] 92.8% | inhibition [6] -0.675% | RAM network inhibition [7] 1.23%

CC(=O)N=C1SC2CS(=O)(=O)CC2N1c1c(Cl)cccc1Cl (configuration not stated)
inactive: growth inhibition [1] 5.46% | growth inhibition [2] 3.7% | viability increase [3] -1.41% | viability [4] 99.4% | viability [5] 94.2% | inhibition [6] 0.405% | RAM network inhibition [7] -0.17%

Oc1c(/C=N/c2ncn[nH]2)ccc2ccccc12
inactive: growth inhibition [1] -9.29% | growth inhibition [2] -4.74% | viability increase [3] -0.29% | viability [4] 98.3% | viability [5] 101% | inhibition [6] -0.085% | RAM network inhibition [7] -1.12%

CC1=C(C#N)C2C(/C1=N/O)C2(C)C (configuration not stated)
inactive: growth inhibition [1] -4.15% | growth inhibition [2] -6.87% | viability increase [3] -1.76% | viability [4] 95% | viability [5] 85.3% | inhibition [6] 0.79% | RAM network inhibition [7] 1.21%

COc1ccc2cc(S(=O)(=O)N3CCOCC3)ccc2c1
inactive: growth inhibition [1] -11.2% | growth inhibition [2] -7.81% | viability increase [3] -1.77% | viability [4] 94.4% | viability [5] 99.2% | inhibition [6] 0.075% | RAM network inhibition [7] 1.03%

C=CCn1c(SCc2ccc(F)cc2)nc2c1c(=O)[nH]c(=O)n2C
inactive: growth inhibition [1] -8.99% | growth inhibition [2] -8.69% | viability increase [3] -2.64% | viability [4] 96.9% | viability [5] 89% | inhibition [6] 0.25% | RAM network inhibition [7] 2.71%

CCCCOC(=O)C(C)Oc1ccc(=O)n(-c2ccccc2)n1 (configuration not stated)
inactive: growth inhibition [1] -4.39% | growth inhibition [2] -6.44% | viability increase [3] -1.41% | viability [4] 98% | viability [5] 88.4% | inhibition [6] 1.26% | RAM network inhibition [7] 2.76%

CCC(=O)Nc1ccc(C(=O)c2ccccc2)cc1
inactive: growth inhibition [1] -6.81% | growth inhibition [2] -2.21% | viability increase [3] 2.97% | viability [4] 98.5% | viability [5] 97% | inhibition [6] 1.16% | RAM network inhibition [7] 2.9%

Cc1nc(CNS(=O)(=O)c2ccc3ccccc3c2)cs1
inactive: growth inhibition [1] -0.84% | growth inhibition [2] 3.39% | viability increase [3] -1.37% | viability [4] 97.8% | viability [5] 87.9% | inhibition [6] 2.13% | RAM network inhibition [7] 0%

COc1ccc(C2CC3CC(c4ccccc4)N2O3)cc1 (configuration not stated)
inactive: growth inhibition [1] -3.88% | growth inhibition [2] -2.38% | viability increase [3] -1.22% | viability [4] 89.3% | viability [5] 93.5% | inhibition [6] 2.11% | RAM network inhibition [7] 4.21%

Cc1ccc(O)c(C(=O)c2cnn(C(=O)Cc3csc(C)n3)c2)c1
inactive: growth inhibition [1] -1.97% | growth inhibition [2] 1.6% | viability increase [3] -0.48% | viability [4] 98.9% | viability [5] 88.3% | inhibition [6] -0.5% | RAM network inhibition [7] -1.67%

Cc1cc2n(c1)CCn1c(C)ccc1-2
inactive: growth inhibition [1] 18.4% | growth inhibition [2] 14.5% | viability increase [3] -2.98% | viability [4] 97.8% | viability [5] 96.9% | inhibition [6] 1.99% | RAM network inhibition [7] 2.57%

COC(=O)c1ccc2c(=O)n3c(nc2c1)SCC(c1ccccc1)=N3
inactive: growth inhibition [1] 2.69% | growth inhibition [2] -0.25% | viability increase [3] -1.81% | viability [4] 95.1% | viability [5] 94.8% | inhibition [6] 2.39% | RAM network inhibition [7] 10.7%

C=CCC(=O)OCC(=O)Nc1ccc(Oc2ccccc2)cc1
inactive: growth inhibition [1] 6.73% | growth inhibition [2] 5% | viability increase [3] -5.15% | viability [4] 94.2% | viability [5] 94.1% | inhibition [6] -0.25% | RAM network inhibition [7] -0.31%

CC1(C)C(c2ccc(Cl)cc2)=[N+]([O-])C2(CCCC/C2=N\O)N1O (configuration not stated)
inactive: growth inhibition [1] -15.4% | growth inhibition [2] -4.64% | viability increase [3] 1.21% | viability [4] 96.5% | viability [5] 94.2% | inhibition [6] 0.555% | RAM network inhibition [7] 6.93%

Cc1cccc(C2Nc3ccccc3C(=O)N2c2ccccc2)n1 (configuration not stated)
inactive: growth inhibition [1] -13.9% | growth inhibition [2] -8.88% | viability increase [3] -2.08% | viability [4] 94.1% | viability [5] 101% | inhibition [6] 2.28% | RAM network inhibition [7] 2.46%

Cn1nc(-c2ccc(Cl)cc2)c2cc(C(=O)NCC3CCCO3)sc21 (configuration not stated)
inactive: growth inhibition [1] 1.54% | growth inhibition [2] 17.7% | viability increase [3] -5.84% | viability [4] 65.9% | viability [5] 60.2% | inhibition [6] -0.13% | RAM network inhibition [7] -2.54%

CC(=O)Oc1ccc(N2C(=O)C3C4C=CC(O4)C3C2=O)cc1 (configuration not stated)
inactive: growth inhibition [1] 14.2% | growth inhibition [2] 27.7% | viability increase [3] -1.46% | viability [4] 92.1% | viability [5] 101% | inhibition [6] 2.19% | RAM network inhibition [7] 0.14%

O=C(c1ccc2snnc2c1)N1CCCC1
inactive: growth inhibition [1] -11.3% | growth inhibition [2] -4.86% | viability increase [3] -0.66% | viability [4] 99.7% | viability [5] 94.2% | inhibition [6] 1.14% | RAM network inhibition [7] 4.99%

O=C(CSc1nc2c([nH]c3ccccc32)c(=O)n1-c1cccc(Cl)c1)N1CCOCC1
inactive: growth inhibition [1] -16.6% | growth inhibition [2] -12.8% | viability increase [3] -3.3% | viability [4] 79.6% | viability [5] 79.9% | inhibition [6] 1.64% | RAM network inhibition [7] 3.01%

Cc1cnc(C(=O)OCC(=O)Nc2cc(Cl)cc(Cl)c2)cn1
inactive: growth inhibition [1] -14.2% | growth inhibition [2] -9.38% | viability increase [3] -5.97% | viability [4] 96.7% | viability [5] 88.5% | inhibition [6] 1.13% | RAM network inhibition [7] 5.88%

CC(=O)OCCn1c(=O)c2cc3c(=O)n(CCOC(C)=O)c(=O)c3cc2c1=O
inactive: growth inhibition [1] -7.22% | growth inhibition [2] -6.18% | viability increase [3] -0.09% | viability [4] 101% | viability [5] 98.3% | inhibition [6] 1.84% | RAM network inhibition [7] 1.25%

COc1ccc(NC(=O)C2c3cc(OC)c(OC)cc3C(=O)N(C)C2c2cccnc2)cc1OC (configuration not stated)
inactive: growth inhibition [1] -1.76% | growth inhibition [2] -0.86% | viability increase [3] -3.2% | viability [4] 94.8% | viability [5] 95.5% | inhibition [6] 0.645% | RAM network inhibition [7] 4.68%

CCOc1ccc(N(CC(=O)Nc2ccc(C)cc2)S(=O)(=O)c2c(C)noc2C)cc1
inactive: growth inhibition [1] -18.5% | growth inhibition [2] -19.6% | viability increase [3] -3.45% | viability [4] 79.4% | viability [5] 67.4% | inhibition [6] 1.29% | RAM network inhibition [7] 4.04%

O=C(NC(O)C(=O)c1ccccc1)c1cccs1 (configuration not stated)
inactive: growth inhibition [1] 5.04% | growth inhibition [2] -5.63% | viability increase [3] -3.2% | viability [4] 95.4% | viability [5] 101% | inhibition [6] 1.66% | RAM network inhibition [7] 2.71%

COc1ccc(N(CC(=O)Nc2nccs2)S(=O)(=O)c2c(C)nn(C)c2C)cc1
inactive: growth inhibition [1] -18.2% | growth inhibition [2] -6.82% | viability increase [3] -3.77% | viability [4] 93% | viability [5] 87.5% | inhibition [6] 3% | RAM network inhibition [7] 3.8%

COc1ccc2oc(-c3ccccc3)c(C(=O)N3CCOCC3)c2c1
inactive: growth inhibition [1] 2.58% | growth inhibition [2] -8.54% | viability increase [3] -3.95% | viability [4] 94.3% | viability [5] 90% | inhibition [6] 1.52% | RAM network inhibition [7] 5.28%

Cc1ccc(C)c(S(=O)(=O)NC(CC(C)C)C(=O)O)c1 (configuration not stated)
inactive: growth inhibition [1] -9.28% | growth inhibition [2] -29.3% | viability increase [3] -1.32% | viability [4] 105% | viability [5] 102% | inhibition [6] 1.69% | RAM network inhibition [7] 2.5%

CCC(=O)N1CCc2cc(Br)cc(S(=O)(=O)NCCN3CCOCC3)c21
inactive: growth inhibition [1] -4.99% | growth inhibition [2] -8.08% | viability increase [3] 0.03% | viability [4] 101% | viability [5] 98.4% | inhibition [6] 1.71% | RAM network inhibition [7] 1.49%
